Measured values reported in paper PMC4899092 (Bioorganic & medicinal chemistry letters, 2016).

Assays:
[1] = test system: panel of 100 kinases; test: KINOMEscan selectivity over kinase panel; format: binding; settings: KINOMEscan panel of 100 kinases, 10 μM
[2] = molecular target: CSNK1D (Homo sapiens, UniProt P48730); test: KINOMEscan primary screen binding; settings: 10 μM; lower numbers indicate stronger hits
In short: (§1)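 Test compound profiled as a single-concentration primary binding screen across a panel of 100 kinases by the KINOMEscan service, at 10 μM. Binding interactions were reported as % Ctrl, with lower values indicating stronger hits. A selectivity score, S(35), was also calculated across the panel.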

[3] = molecular target: Pim1 (Homo sapiens, UniProt P11309); test: KINOMEscan primary screen binding; settings: 10 μM; lower numbers indicate stronger hits
Pim1, sequence (P11309 whole entry): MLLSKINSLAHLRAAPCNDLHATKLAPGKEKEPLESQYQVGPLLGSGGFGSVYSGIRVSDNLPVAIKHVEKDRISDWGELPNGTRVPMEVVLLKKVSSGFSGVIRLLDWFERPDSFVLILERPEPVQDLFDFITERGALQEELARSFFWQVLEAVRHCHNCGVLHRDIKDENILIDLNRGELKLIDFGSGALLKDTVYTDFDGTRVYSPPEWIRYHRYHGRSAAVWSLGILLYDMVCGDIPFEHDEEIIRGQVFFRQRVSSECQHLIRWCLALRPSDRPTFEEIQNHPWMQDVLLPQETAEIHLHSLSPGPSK
In short: as §1

[4] = molecular target: Pim3 (Homo sapiens, UniProt Q86V86); test: KINOMEscan primary screen binding; settings: 10 μM; lower numbers indicate stronger hits
In short: as §1

[5] = test system: DU-145 cells; test: Growth inhibition of DU-145 prostate cancer cells; format: cell-based; settings: read-out: IC50, growth inhibition of DU-145 cells; human prostate cancer cell line DU-145

CSNK1D, sequence (P48730 whole entry): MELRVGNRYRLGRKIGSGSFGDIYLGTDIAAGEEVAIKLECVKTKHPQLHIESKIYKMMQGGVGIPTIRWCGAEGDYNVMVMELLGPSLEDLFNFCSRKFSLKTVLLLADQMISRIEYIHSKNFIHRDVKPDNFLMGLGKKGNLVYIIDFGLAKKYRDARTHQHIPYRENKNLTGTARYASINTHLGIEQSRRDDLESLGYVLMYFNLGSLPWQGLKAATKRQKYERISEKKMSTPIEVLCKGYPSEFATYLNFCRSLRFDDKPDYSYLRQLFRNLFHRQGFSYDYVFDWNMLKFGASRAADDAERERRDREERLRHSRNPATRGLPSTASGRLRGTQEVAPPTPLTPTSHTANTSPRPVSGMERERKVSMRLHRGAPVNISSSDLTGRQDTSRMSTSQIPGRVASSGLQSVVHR

O=C1C2=C(C(=O)c3c(O)ccc(O)c31)[C@@H](O)[C@@H](O)[C@@H](O)C2 [Compound 4]
selectivity score S(35) [1]: 0.022 | % Ctrl CSNK1D [2]: 30 % control | % Ctrl Pim1 [3]: 34 % control | % Ctrl Pim3 [4]: 36 % control

CC(C)C(C)OC1CC(=O)CC2C(=O)c3c(O)ccc(O)c3C(=O)C12 (stereo not drawn) [Compound 7]
IC50 [5]: 3210 nM

CC(C)(C)OC1CC(O)CC2C(=O)c3c(O)ccc(O)c3C(=O)C12 (stereo not drawn) [Compound 9]
IC50 [5]: 2020 nM
